Assay results: paper PMC10580023 (RSC Advances, 2023)

What was measured:
Format in all cases: cell-based
[1] = test system: RAW 264.7 cells; assay: Intracellular ROS by DCFH-DA probe in LPS-stimulated macrophages; settings: Mus musculus, RAW264.7, read-out: ROS inhibition rate
Outline: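 RAW 264.7 macrophages (DMEM/10% FBS, 37 °C, 5% CO₂) pre-treated with test compound for 24 h, then stimulated with LPS 1 μg mL⁻¹ for 4 h. Cells harvested, loaded with DCFH-DA for 30 min at 37 °C in the dark, and washed three times with PBS. DCF fluorescence read on a multimode imaging reader and […]. Mean ± SD of three independent experiments.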

[2] = test system: RAW 264.7 cells; assay: IL-6 secretion by ELISA in LPS-stimulated macrophages; settings: pre-treatment 24 h, then LPS 1 μg mL^−1 for 4 h; ELISA of supernatant
Outline: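 RAW 264.7 macrophages (within passage 30) grown in DMEM with 10% FBS and 1% antibiotic-antimycotic at 37 °C, 5% CO2. Test compound at 25, 50 and 100 μM (legend: 0, 25, 50 μM) for 24 h, then LPS 1 μg mL⁻¹ for 4 h. Supernatant IL-6 measured by commercial ELISA kit. Three independent experiments, mean ± SD, compared with the LPS group.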

[3] = test system: RAW 264.7 cells; assay: TNF-α secretion by ELISA in LPS-stimulated macrophages; settings: pre-treatment 24 h, then LPS 1 μg mL^−1 for 4 h; ELISA of supernatant
[4] = test system: RAW 264.7 cells; assay: CCK-8 cell viability
Outline: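 Mouse RAW 264.7 macrophages (passage ≤30) grown in DMEM with 10% FBS and 1% antibiotic-antimycotic at 37 °C under 5% CO₂. Seeded at 10⁵ per well and left overnight. Exposed to test compound at 0–200 μM for 24 h. Viability read with a CCK-8 kit as % cell viability; IC50 calculated by curve fitting. Mean ± SD of three independent experiments.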

| Compound | inhibition at 50 µM [1] | Prevention of LPS-induced IL-6 secretion [2] | Prevention of LPS-induced TNF-α secretion [3] | inhibition at 25 µM [1] | Cytotoxicity (in words) [4] |
| --- | --- | --- | --- | --- | --- |
| C=C(C[C@@H]1CCSc2ccccc21)c1ccccc1C [3bd] | 52% | – | – | – | – |
| C=C(C[C@@H]1CCOc2ccccc21)c1ccc(Cl)cc1 [3al] | – | able to prevent LPS-induced IL-6 secretion | – | – | – |
| C=C(C[C@@H]1CCOc2ccc(C)cc21)c1ccccc1 [3ac] | 23% | – | no effect | -24% | – |
| C=C(C[C@@H]1CCSc2ccc(OC)cc21)c1ccccc1 [3aw] | – | able to prevent LPS-induced IL-6 secretion | – | – | – |
| C=C(C[C@@H]1CCOc2ccccc21)c1ccccc1C [3am] | 29% | – | – | – | – |
| Cc1c(C)c2c(c(C)c1O)CCC(C)(C(=O)O)O2 (centres unmarked) [Trolox, reference compound] | 20% | – | – | -3% | – |
| C=C(C[C@@H]1CCOc2ccccc21)c1ccc(C)cc1 [3aj] | – | able to prevent LPS-induced IL-6 secretion | – | – | little cytotoxicity |
| C=C(C[C@@H]1CCSc2ccc(C)cc21)c1ccccc1 [3ax] | 49% | – | no effect | 32% | – |
